Data: ChEMBL document CHEMBL1159012, “Anti-aids agents, 6. Salaspermic acid, an anti-HIV principle from Tripterygium wilfordii, and the structure-activity correlation with its related compounds” (J Nat Prod, 1992)
In brackets after ≈: the same amount, converted by molar mass. Activity calls are given as the source filed them. The rule behind the calls is not given here.

Columns and labels:
[1] = test system: H9; assay: Cytotoxicity against human H9 cells; format: cell-based
In short: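 Uninfected H9 lymphocytes were handled in parallel with the infected cultures: 1 h mock exposure at 37°, washing, resuspension at 4×10^5 cells/ml, and 3 days at 37° with an equal volume of compound diluted in medium. Cell density was counted with a Coulter counter. IC50 was read graphically from a plot of % inhibition versus concentration.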

[2] = test system: Human immunodeficiency virus 1; assay: Antiviral activity against HIV 3B infected human H9 cells assessed as inhibition of p24 antigen release; format: functional; details: Human immunodeficiency virus 1, 3B, read-out: ED50 (the source's name)
In short: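 H9 lymphocytes (3.5×10^6 cells/ml) exposed to HIV-1 HTLV-IIIB at 0.01-0.1 TCID50/cell for 1 h at 37°, then washed and resuspended at 4×10^5 cells/ml. Mixed with an equal volume of compound diluted in medium and cultured 3 days at 37°. Virus released into the medium measured by p24 antigen capture. EC50 read graphically from a plot of % inhibition versus concentration.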

[3] = biological target: T1, Human immunodeficiency virus type 1 reverse transcriptase (Human immunodeficiency virus 1, UniProt Q72547); assay: Inhibition of HIV1 recombinant reverse transcriptase expressed in Escherichia coli using poly(dC)-oligo(dG) template
[4] = biological target: T1, Human immunodeficiency virus type 1 reverse transcriptase; assay: Inhibition of HIV1 recombinant reverse transcriptase expressed in Escherichia coli using poly(rG)-oligo(dC) template
[5] = biological target: Human immunodeficiency virus type 1 reverse transcriptase (Human immunodeficiency virus 1) (UniProt Q72547); assay: Inhibition of RNAse activity of HIV1 recombinant reverse transcriptase using poly(dT).[3H]poly(rA) template at 100 ug/ml
In short: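 The RNase H activity of purified HIV-1 reverse transcriptase, expressed in E. coli JM109/pKRT2, was assayed with poly(dT)·[3H]poly(rA) as substrate. Compound was tested at 100 µg/ml.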

[6] = biological target: Human immunodeficiency virus type 1 reverse transcriptase (Human immunodeficiency virus 1) (UniProt Q72547); assay: Inhibition of HIV1 recombinant reverse transcriptase expressed in Escherichia coli using poly(rG)-oligo(dC) template at 100 ug/ml
[7] = biological target: T1, Human immunodeficiency virus type 1 reverse transcriptase; assay: Inhibition of HIV1 recombinant reverse transcriptase expressed in Escherichia coli using poly(rU)-oligo(dA) template
[8] = biological target: Human immunodeficiency virus type 1 reverse transcriptase (Human immunodeficiency virus 1) (UniProt Q72547); assay: Inhibition of DNA polymerase activity of HIV1 recombinant reverse transcriptase
In short: (§1)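 Reverse transcriptase purified from E. coli expressing it: HIV-1 from JM109 carrying pKRT2, HIV-2 from a strain bearing pASRT2. HIV-2 enzyme was run with poly(rC)·oligo(dG). EC50 values were reported.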

[9] = Inhibition of HIV2 reverse transcriptase using poly(rC)-oligo(dG) template; parameters: species or system Human immunodeficiency virus 2; in short: as §1
[10] = biological target: Human immunodeficiency virus type 1 reverse transcriptase (Human immunodeficiency virus 1) (UniProt Q72547); assay: Inhibition of HIV1 recombinant reverse transcriptase expressed in Escherichia coli using poly(rU)-oligo(dA) template at 100 ug/ml
[11] = biological target: T1, Human immunodeficiency virus type 1 reverse transcriptase; assay: Inhibition of HIV1 recombinant reverse transcriptase expressed in Escherichia coli using poly(rC)-oligo(dG) template
[12] = biological target: T1, Human immunodeficiency virus type 1 reverse transcriptase; assay: Inhibition of HIV1 recombinant reverse transcriptase expressed in Escherichia coli using poly(rA)-oligo(dT) template

SMILES	EC50 [2] [µM]	IC50 [1] [µM]	other results
C[C@@H]1[C@@]23CC[C@H]4[C@@](C)(CC[C@@]5(C)[C@@H]6C[C@](C)(C(=O)O)CC[C@]6(C)CC[C@]45C)[C@@H]2C[C@@H](O)[C@@]1(O)OC3	103	64	
C[C@H]1C(=O)CC[C@@H]2[C@]1(C)CC[C@H]1[C@@]2(C)CC[C@@]2(C)[C@@H]3CC(C)(C)CC[C@]3(CO)CC[C@]12C [CANOPHYLLOL]	4	18	
C[C@@H]1[C@@]23CC[C@H]4[C@@](C)(CC[C@@]5(C)[C@@H]6C[C@](C)(C(=O)O)CC[C@]6(C)CC[C@]45C)[C@@H]2CC[C@@]1(O)OC3 [SALASPERMIC ACID]	10	53	EC50 [3]: 159 µM; EC50 [4]: > 212 µM; Activity [5]: inactive; inhibition [6]: 4%; EC50 [7]: > 212 µM; Activity [8]: Active; EC50 [9]: 100 µg/mL (≈ 212 µM); inhibition [10]: 37%; EC50 [11]: 31.7 µM; EC50 [12]: 33.8 µM
C[C@H]1C(=O)CC[C@@H]2[C@]1(C)CC[C@H]1[C@@]2(C)CC[C@@]2(C)[C@@H]3C[C@@](C)(C(=O)O)CC[C@]3(C)CC[C@]12C	59	44	
C[C@H]1C(=O)CC[C@@H]2[C@]1(C)CC[C@H]1[C@@]2(C)CC[C@@]2(C)[C@@H]3C[C@](C)(CO)CC[C@]3(CO)CC[C@]12C	11	15	
C[C@H]1C(=O)CC[C@H]2[C@]3(C)CC[C@@]4(C)[C@@H]5CC(C)(C)C(=O)C[C@]5(C)C(=O)C[C@]4(C)[C@H]3C[C@@H](O)[C@]12C	> 106	106	
C[C@H]1C(=O)CC[C@@H]2[C@]1(C)CC[C@H]1[C@@]2(C)CC[C@@]2(C)[C@@H]3CC(C)(C)CC[C@]3(OO)CC[C@]12C	38	38	

The remaining molecules from weak to strong by EC50 [2], led by results:

EC50 [2] [µM]	SMILES	IC50 [1] [µM]	other results
66	C[C@H]1C(=O)CC[C@@H]2[C@]1(C)CC[C@H]1[C@@]2(C)CC[C@@]2(C)[C@@H]3C[C@](C)(C(=O)O)CC[C@]3(C)CC[C@]12C [MAYTENOIC ACID]	44	
15	C[C@H]1C(=O)CC[C@@H]2[C@]1(C)CC[C@H]1[C@@]2(C)CC[C@@]2(C)[C@@H]3CC(C)(C)CC[C@]3(C(=O)O)CC[C@]12C	22	
13	C[C@H]1C(=O)CC[C@@H]2[C@]1(C)CC[C@H]1[C@@]2(C)CC[C@@]2(C)[C@@H]3C[C@@](C)(CO)CC[C@]3(CO)CC[C@]12C	20	
2	C[C@H]1C(=O)CC[C@@H]2[C@]1(C)CC[C@H]1[C@@]2(C)CC[C@@]2(C)[C@@H]3CC(C)(C)CC[C@]3(C)[C@H](O)C[C@]12C	8	
